# SENP1 FRET inh – blocks the human SENP1 SUMO protease catalytic domain; recombinant SENP1 catalytic domain, CyPet-SUMO1-YPet FRET cleavage; inhibition, % at 10 µM; 360,000 tested, 0.21% active;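 active = inhibition at least 30% at 10 µM, raw YFP signal under a set limit, fluorescence ratio 0.5 to 1.5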;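 also: 0% = enzyme with DMSO and 100% = no enzyme wells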
# Target sequence (Q9P0U3 419-644 limits assumed): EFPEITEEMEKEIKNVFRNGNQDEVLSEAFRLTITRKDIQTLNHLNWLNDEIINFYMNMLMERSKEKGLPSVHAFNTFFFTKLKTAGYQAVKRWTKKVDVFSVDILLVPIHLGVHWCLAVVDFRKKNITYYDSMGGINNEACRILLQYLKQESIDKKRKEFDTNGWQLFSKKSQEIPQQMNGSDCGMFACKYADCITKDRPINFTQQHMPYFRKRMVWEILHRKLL
#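 Controls: no-enzyme wells low, DMSO-plus-enzyme wells high control. Test system: human recombinant His6-tagged SENP1 catalytic domain enzyme. Reagent: SFCypet-SUMO1-SFYpet FRET protein substrate, 25 nM final. Doses: one dose per compound, 10 µM, 0.5% DMSO. Detection: FRET, CFP and YFP emission. Timing: 50 min reaction at room temperature.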
# FAS-TE inh – inhibitors of human fatty acid synthase thioesterase domain | P49327 | recombinant FAS-TE, OMFH fluorogenic substrate, fluorescence endpoint | inhibition, % at 15 µM | 360,000 tested, 0.67% active | AID 602261;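 active = compounds whose normalised, plate-corrected inhibition of enzyme fluorescence in the single-dose primary screen is 50% or more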;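 also: 0% = DMSO with enzyme and 100% = substrate without enzyme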
# NR3A LBD binder – NR3A (human) ligand-binding domain modulation | AID 1259313 | NR3A LBD differential scanning fluorimetry, Tm shift; 0% = protein alone, 100% = glycine-bound protein | Tm shift relative to glycine control, % at 25 µM | 340,000 tested, 2.5% active;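 active = melting temperature shift of at least 10% of the positive control shift, at one fixed dose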
# Cardio protect – modulators protecting cardiomyocytes from myocardial damage. 360,000 tested, 0.63% active. H9c2 cardiomyocytes, H2O2 injury protection, ATPLite, 2 h. protection from H2O2 cell death, % at 20 µM;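 active = compounds giving at least 50% protection of heart cells from peroxide-induced death in the single-dose screen, raw or plate-pattern-corrected value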;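 also: 0% = DMSO wells with peroxide and 100% = DMSO wells without peroxide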
# iPSC survival up – enhancers of human iPSC single-cell survival; 360,000 tested, 0.044% active; survival enhancement, % at 20 µM; hiPSC single-cell survival, ATPlite luminescence; 100% = ROCK inhibitor wells, 0% = DMSO; in the data active = survival enhancement above about 18%;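 also: cells exposed to compounds for 16 hours before the ATP read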
# Arrestin-AP2 inh – inhibitors of human beta-arrestin and AP2 interaction | 340,000 tested, 0.31% active | inhibition, % at 10 µM | AID 504490 | FITC-arrestin peptide / GST-AP2 beads, flow cytometry; AP2 beta2 appendage carries R879A mutation;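 active = inhibition above a set limit, near 3 SD of compounds lacking own fluorescence, cut at about 54% in these data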;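 also: plate controls were DMSO wells for no effect and 5 µM unlabelled arrestin peptide for full effect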
#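 Test system: GST-tagged AP2 beta2-adaptin appendage (R879A) on 4 µm glutathione beads; also added: fluorescein-tagged arrestin peptide at 50 nM final; timing: 12 min plus 1 h, RT; signal: flow cytometry, FL1 (488/535 nm); read-out: percent drop in bead-associated FITC signal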
# Numbers without * were called inactive; . = no result shown. Sampled rows, rich in hits. Any-hit rate of the full collection: about 4%.
SMILES,SENP1 FRET inh,FAS-TE inh,NR3A LBD binder,Cardio protect,iPSC survival up,Arrestin-AP2 inh
COCCNc1nc(Oc2cncc(Cl)c2)c2sccc2n1,0,-3,.,0,12,.
Cc1ccc(NC(=O)Nc2ccc(F)cc2)cc1Cl,0,3,28*,-18,-2,5
O=C(Nc1nc(-c2ccc(Cl)s2)cs1)c1ccccc1,-2,32,15*,-6,-2,-6
COc1cc2cc(C#N)c(SCC(=O)Nc3cc(C)on3)nc2cc1OC,-5,-4,0,2,0,4
O=C(NCCN1CCC(n2c(=O)[nH]c3ccccc32)CC1)c1ccccc1C(F)(F)F,1,-9,.,.,0,.
CC(Oc1ccc(Cl)cc1Cl)c1nc(-c2ccc(NC(=O)c3ccncc3)cc2)no1 (centres undefined),1,32,22*,-19,-2,-1
N#Cc1ccc(-c2nc3c4ccccc4ccn3c2Cc2cccc(Cl)c2)cc1,-37,20,.,-6,1,.
CCC(=O)Nc1nnc(SCC(=O)c2ccc3c(c2)Cc2ccccc2-3)s1,0,-3,11*,-6,1,0
COc1ccc(-c2nnc3ccc(SCC(=O)Nc4nc5ccccc5s4)nn23)cc1OC,0,3,5,50*,0,48
CCCn1nc(C(=O)OCC(=O)c2c(N)n(C)c(=O)n(C)c2=O)c2ccccc2c1=O,-2,2,-2,61*,0,16
O=C(O)c1ccccc1C(=O)OCC1CCC(=NO)CC1 (centres undefined),2,-8,.,-2,0,.
Clc1cccc2sc(N3CCN(c4ccccc4)CC3)nc12,2,33,18*,-8,0,-13
CCOC(=O)c1ccc(NC(=O)CC2S/C(=N/N=C/c3c[nH]c4ccccc34)NC2=O)cc1 (centres undefined),-1,-4,29*,13,-1,3
COc1ccc(OC)c(NC(=O)Cn2cc(C#N)c3cc(Br)ccc32)c1,0,46,15*,-3,0,-4
Cc1nc2cc(NC(=O)Nc3ccc(Br)cc3)ccc2o1,-1,0,34*,-5,-2,1
CN(C)c1ccc(-c2csc(C(O)c3ccc(F)c(F)c3)n2)cc1 (centres undefined),0,18,.,-21,-1,.
COCCN(C(=O)COC(=O)c1ccc(-c2ccccc2)cc1)c1c(N)n(Cc2ccccc2)c(=O)[nH]c1=O,-1,2,-1,7,0,17
O=C(COc1ccccc1)Nc1ccc2c(c1)Cc1cc(NC(=O)COc3ccccc3)ccc1-2,1,-10,23*,8,0,-2
O=C(Nc1cccc(-c2cn3cccnc3n2)c1)c1ccco1,-2,-7,0,7,-1,7
Cc1oc(-c2ccccc2)cc1C(=O)Nc1ccc2ccccc2c1,-3,6,15*,-6,3,-4
O=S1(=O)CC(N2CCN(CC3CC3)CC2)CN1C1CCCCC1 (centres undefined),0,-11,.,5,2,.
CC1(C)CC2CC(C)(CN2C(=O)COC(=O)c2n[nH]c(=O)c3ccccc23)C1 (centres undefined),3,4,2,60*,8,19
C[C@@H]1CN([C@H](C)CO)C(=O)c2cc(NC(=O)Nc3ccc(C(F)(F)F)cc3)ccc2O[C@H]1CN(C)S(=O)(=O)c1ccccc1,2,22,22*,-6,-5,6
COc1cc2c(=O)n(Cc3ccco3)c(=O)n(CC(=O)c3cccc(Br)c3)c2cc1OC,.,.,0,.,.,.
C=CCCC(=O)Nc1nc(C)c(-c2csc(Nc3cc(Cl)ccc3OC)n2)s1,-8,25,3,-9,5,-6
SMILES,SENP1 FRET inh,FAS-TE inh,NR3A LBD binder,Cardio protect,iPSC survival up,Arrestin-AP2 inh
Cc1ccc(/C=C/c2nc3ccccc3c(=O)[nH]2)cc1,-8,-1,-1,-25,-1,5
COc1cc(C(=O)N/N=C/c2ccc(OC(=O)c3ccccc3)c(OC)c2)ccc1O,1,4,-1,52*,0,15
CC(C)(C)n1cnc2cc(NS(=O)(=O)c3ccccc3)ccc21,-1,-5,15*,-12,5,-2
Nc1ncnc2c1ncn2[C@@H]1O[C@H](CNC(=O)[C@@H]2CCCN2S(=O)(=O)c2ccc(F)cc2)[C@@H](O)[C@H]1O,-2,-6,4,2,2,12
COc1ccc(/C=C/c2nc(C#N)c(NCCN(C)C)o2)cc1OC,-17,-6,1,4,0,11
C(=C\c1nnc2c3ccccc3ncn12)/c1ccccc1,2,-6,-14,2,-2,5
COc1ccc(NC(=O)CN(C)C(=O)c2cn(-c3ccccc3)nc2-c2ccc(F)cc2)cc1,0,20,2,0,0,8
O=C1c2ccccc2C(c2nnnn2-c2ccc3c(c2)OCCO3)N1CCCn1ccnc1 (centres undefined),0,-10,.,.,-1,.
COc1ccc(CC(=O)O/N=C(\N)c2ccncc2)cc1OC,2,-1,.,2,-2,.
CC(=O)Nc1ccc(NC(=O)COc2ccc([N+](=O)[O-])cc2)cc1,2,10,0,4,0,26
O=S(=O)(O)c1cccc2c(N=Nc3ccc(O)c4ncccc34)cccc12,-8,75*,1,-11,0,3
COc1ccc2[nH]c(C(=O)N/N=C/c3ccccc3OC)cc2c1,3,6,6,38,0,7
O=C(Nc1ccccc1Sc1ccccc1)c1ccc(F)cc1,2,44,19*,-3,2,1
CN(C)C(=O)N1CCc2ccc([N+](=O)[O-])cc21,2,-9,.,-2,-2,.
O=C(COc1ccc(Cl)cc1)Nc1nc(-c2ccc(S(=O)(=O)N3CCOCC3)cc2)cs1,6,63*,-3,-8,-3,-1
CSc1ccc(Cn2c(C)c(C(=O)NCc3ccc(F)cc3)sc2=O)cc1,-1,22,.,-5,3,.
c1cn2c(-c3ccc(N4CCOCC4)cc3)cncc2n1,-10,-7,.,-6,2,.
O=NN(CCCl)C(=O)NCC1=C[N+](=O)CC=C1,-3,-4,.,.,0,.

# High-throughput results as filed in PubChem BioAssay.
